Two compounds from ChEMBL document CHEMBL4680121, “Development of (4-methoxyphenyl)-1H-tetrazol-5-amine regioisomers as a new class of selective antitubercular agents” (Eur J Med Chem, 2020) can be followed below.

Common to all, as to format: functional
Assay [1] deals with Mycobacterium tuberculosis. Put plainly: Antitubercular activity against INH-resistant Mycobacterium tuberculosis Spec.800 assessed as isoniazid MIC incubated for 14 days in presence of isoniazid by MABA method. Particulars: Mycobacterium tuberculosis, 800, 336 h; time 14 day. A digest of the protocol: (§1)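 In Middlebrook 7H9 with 10% OADC, the reference drug (INH, RMP, SM or EMB) at 1 to 1/32 of its MIC alone was mixed with the test derivative fixed at 1/2 its MIC. 4 ml samples were inoculated with McFarland 1 suspension and incubated 14 days at 37 °C. MIC is the lowest drug concentration in combination that inhibited growth.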

Assay [2] deals with Mycobacterium tuberculosis. As to the kind of experiment: Antitubercular activity against PAS/INH/EMB/RMP-resistant Mycobacterium tuberculosis Spec.210 assessed as fractional inhibitory concentration index in presence of 1/2 x MIC ethambutol incubated for 14 days by MABA method. Particulars: time 14 day. A digest of the protocol:
(§2)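 Interaction analysis in Middlebrook 7H9 with 10% OADC. Combination MICs came from mixing the derivative (1 to 1/32 MIC) with the reference drug at 1/2 MIC, and the reverse, after 14 days at 37 °C with McFarland 1 inoculum. FICI was calculated from the combination MIC values and the MICs alone.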
In general terms: The colour change of resazurin is a common sign of viable cells or microbes.

The subject of assay [3] is Mycobacterium tuberculosis. Put plainly: Antitubercular activity against INH-resistant Mycobacterium tuberculosis Spec.800 assessed as reduction in bacterial growth incubated for 14 days in presence of 1/2 x MIC ethambutol by MABA method. Particulars: Mycobacterium tuberculosis, 800, 336 h; time 14 day. A digest of the protocol: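 Checkerboard-type combination in Middlebrook 7H9 with 10% OADC. The test derivative at 1 to 1/32 of its MIC alone was mixed with the reference drug fixed at 1/2 its MIC. 4 ml samples were inoculated with McFarland 1 suspension and incubated 14 days at 37 °C. MIC is the lowest derivative concentration in combination that inhibited growth in liquid medium.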

For assay [4], the system named is Mycobacterium tuberculosis. Put plainly: Antitubercular activity against PAS/INH/EMB/RMP-resistant Mycobacterium tuberculosis Spec.210 assessed as streptomycin MIC incubated for 14 days in presence of streptomycin by MABA method. Particulars: Mycobacterium tuberculosis, 210, 336 h; time 14 day. A digest of the protocol: (§3)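 Combination assay in Middlebrook 7H9 broth with 10% OADC. The reference drug (INH, RMP, SM or EMB) was varied from 1 to 1/32 of its MIC, and the test derivative was fixed at 1/2 its own MIC. Single-agent MICs were determined first by MABA. Inoculum was 1 McFarland, with 14 days of incubation at 37 °C. The endpoint was the lowest reference-drug concentration that inhibited growth.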

The subject of assay [5] is Mycobacterium tuberculosis. As to the kind of experiment: Antitubercular activity against PAS/INH/EMB/RMP-resistant Mycobacterium tuberculosis Spec.210 assessed as fractional inhibitory concentration index in presence of 1/2 x MIC streptomycin incubated for 14 days by MABA method. Particulars: time 14 day. A digest of the protocol:
as §2

The test system of assay [6] is Mycobacterium tuberculosis. Put plainly: Antitubercular activity against PAS/INH/EMB/RMP-resistant Mycobacterium tuberculosis Spec.210 assessed as ethambutol MIC incubated for 14 days in presence of ethambutol by MABA method. Particulars: Mycobacterium tuberculosis, 210, 336 h; time 14 day. A digest of the protocol: as §1
The test system of assay [7] is Mycobacterium tuberculosis. Put plainly: Potentiation of isoniazid-induced antimycobacterial activity against INH-resistant Mycobacterium tuberculosis Spec.800 harboring InhA promoter mutation assessed as fold decrease in isoniazid MIC at 1/2X MIC incubated for 14 days in presence of isoniazid by MABA method. Particulars: time 14 day. The method, boiled down:
as §3

The subject of assay [8] is Mycobacterium tuberculosis. As to the kind of experiment: Potentiation of rifampcin-induced antimycobacterial activity against INH-resistant Mycobacterium tuberculosis Spec.800 harboring InhA promoter mutation assessed as fold decrease in rifampicin MIC at 1/2X MIC incubated for 14 days in presence of rifampicin by MABA method. Particulars: time 14 day. A digest of the protocol: as §3

Assay [9] has as its system Mycobacterium tuberculosis. As to the kind of experiment: Antitubercular activity against PAS/INH/EMB/RMP-resistant Mycobacterium tuberculosis Spec.210 assessed as inhibition of microbial growth incubated for 1 week by MABA method. Particulars: Mycobacterium tuberculosis, 210, 168 h; time 1 weeks. The method, boiled down:
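Microplate Alamar Blue assay in Middlebrook 7H9 broth with 10% OADC. Inoculum from fresh LJ culture was adjusted to McFarland 1 and diluted 1:20. DMSO stocks were two-fold serially diluted to final 0.125–512 µg/ml, with growth and sterile controls. Plates ran 1 week at 37 °C, then Alamar blue was added for 24 h. MIC is the lowest concentration preventing the blue-to-pink change.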

Assay [10] has as its system Mycobacterium tuberculosis. As to the kind of experiment: Potency index, Ratio of ethambutol MIC to test compound MIC for antitubercular activity against PAS/INH/EMB/RMP-resistant Mycobacterium tuberculosis Spec.210 assessed as inhibition of microbial growth incubated for 1 week by MABA method. Particulars: time 1 weeks.
The subject of assay [11] is Mycobacterium tuberculosis. As to the kind of experiment: Antitubercular activity against PAS/INH/EMB/RMP-resistant Mycobacterium tuberculosis Spec.210 assessed as reduction in bacterial growth incubated for 14 days in presence of 1/2 x MIC rifampicin by MABA method. Particulars: Mycobacterium tuberculosis, 210, 336 h; time 14 day. The method, boiled down:
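Checkerboard-style combination in Middlebrook 7H9 broth with 10% OADC. The test derivative was varied from 1 to 1/32 of its MIC, and the reference drug was fixed at 1/2 its own MIC. Single-agent MICs were determined first by MABA. Samples of 4 ml received inoculum at 1 McFarland and were incubated 14 days at 37 °C. The endpoint was the lowest derivative concentration that inhibited growth.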

Assay [12] concerns Mycobacterium tuberculosis. As to the kind of experiment: Potentiation of ethambutol-induced antimycobacterial activity against INH-resistant Mycobacterium tuberculosis Spec.800 harboring InhA promoter mutation assessed as fold decrease in ethambutol MIC at 1/2X MIC incubated for 14 days in presence of ethambutol by MABA method. Particulars: time 14 day. A digest of the protocol:
as §3

`COc1ccc(-n2nnnc2Nc2cccc(Br)c2)cc1`: the MIC came out at 1 µg/mL in assay [1]; 32 µg/mL in [3]; 16 µg/mL in assay [4]; 16 µg/mL in assay [6]; 2 µg/mL in assay [9]; 0.5 µg/mL in assay [11]. The “fractional inhibitory concentration index (FICI)” value in assay [2] is reported as 1.5; in assay [5] it was 1.25. Besides, the “fold change (FC)” value in assay [7], in [8] and in assay [12] was “<=4” throughout. Also, the Ratio in [10] was 16.
In the case of `COc1ccc(-n2nnnc2Nc2ccc(Br)cc2)cc1`, the MIC in assay [1] turned out to be 0.5 µg/mL; in [3], 32 µg/mL; in assay [4], 8 µg/mL; in [6] it was 16 µg/mL; in [9] it was 2 µg/mL; in assay [11], 1 µg/mL. Further, the “fractional inhibitory concentration index (FICI)” value in assay [2] was found to be 1.5; in [5], 1. Moreover, the Ratio in assay [10] is reported as 16.

A word on the MIC: it is the smallest concentration in the dilution series that meets the test's criterion for growth inhibition.
